Read-outs that look alike come from different tables or passages of the source. Marks after values point to notes of the source that are not given here.
Assays:
[1] = tested on: healthy volunteers; experiment: Thorough QT/QTc study part 2: Holter ECG, Fridericia-corrected QT interval; assay type: in vivo, human
How it was run: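 Healthy subjects, randomized four-period crossover with 10-day washouts, fed: oral fostemsavir 1,200 mg q.d. or 2,400 mg b.i.d. for 7 days, placebo b.i.d., or single moxifloxacin 400 mg on day 7. Triplicate ECGs from 24-h Holter, read centrally. Baseline is the mean of day-1 predose readings; readings 0.5–22.25 h post-dose on day 7. Linear mixed model gives 90% CI; bound 10 msec; assay sensitivity >5 msec at 2–4 h.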

[2] = tested on: healthy volunteers; parameters: species or system human; details: at observed mean TMR Cmax, healthy adults
[3] = tested on: healthy volunteers; experiment: Adverse events and discontinuations in thorough QT study part 2; assay type: in vivo, human
[4] = tested on: healthy volunteers; experiment: Thorough QT study part 1 sentinel cohort safety; assay type: in vivo, human; details: fostemsavir 2,400 mg b.i.d. for 7 days (n = 6)
[5] = tested on: healthy volunteers; details: total daily fostemsavir dose of 20–2,400 mg ref 10; cited from earlier work
[6] = tested on: HIV‐1; details: cited from earlier work
[7] = tested on: heavily treatment‐experienced subjects; details: treated for 96 weeks, BRIGHTE, fostemsavir 600 mg b.i.d. ref 23; cited from earlier work
[8] = TMR after FTR 600 mg b.i.d., N = 16, healthy adults ref 21; cited from earlier work
[9] = fostemsavir 1,200 mg q.d., at 6 hours postdose
[10] = fostemsavir 2,400 mg b.i.d., at 5 hours post‐AM dose

SMILES: COc1cnc(-n2cnc(C)n2)c2c1c(C(=O)C(=O)N1CCN(C(=O)c3ccccc3)CC1)cn2COP(=O)(O)O [fostemsavir]
- Mean change from baseline, msec ddQTcF ([1]; FTR 1,200 mg q.d. (A), day 7, 0.5 hour): –7.44 msec
- Mean change from baseline, msec ddQTcF ([1]; FTR 1,200 mg q.d. (A), day 7, 1 hour): –7.25 msec
- Mean change from baseline, msec ddQTcF ([1]; FTR 1,200 mg q.d. (A), day 7, 2 hour): –6.78 msec
- Mean change from baseline, msec ddQTcF ([1]; FTR 1,200 mg q.d. (A), day 7, 3 hour): –7.54 msec
- Mean change from baseline, msec ddQTcF ([1]; FTR 1,200 mg q.d. (A), day 7, 4 hour): –3.37 msec
- Mean change from baseline, msec ddQTcF ([1]; FTR 1,200 mg q.d. (A), day 7, 5 hour): –0.49 msec
- Mean change from baseline, msec ddQTcF ([1]; FTR 1,200 mg q.d. (A), day 7, 6 hour): –4.52 msec
- Mean change from baseline, msec ddQTcF ([1]; FTR 1,200 mg q.d. (A), day 7, 8 hour): –6.87 msec
- Mean change from baseline, msec ddQTcF ([1]; FTR 1,200 mg q.d. (A), day 7, 10 hour): 0.76 ms
- Mean change from baseline, msec ddQTcF ([1]; FTR 1,200 mg q.d. (A), day 7, 11.5 hour): –5.31 msec
- Mean change from baseline, msec ddQTcF ([1]; FTR 1,200 mg q.d. (A), day 7, 14 hour): –7.05 msec
- Mean change from baseline, msec ddQTcF ([1]; FTR 1,200 mg q.d. (A), day 7, 15 hour): –3.84 msec
- Mean change from baseline, msec ddQTcF ([1]; FTR 1,200 mg q.d. (A), day 7, 16 hour): –1.48 msec
- Mean change from baseline, msec ddQTcF ([1]; FTR 1,200 mg q.d. (A), day 7, 22.25 hour): –3.18 msec
- Mean difference vs. placebo (90% CI), msec ddQTcF ([1]; FTR 1,200 mg q.d. (A–D), day 7, 0.5 hour): 0.10 (–1.98, 2.18) msec
- Mean difference vs. placebo (90% CI), msec ddQTcF ([1]; FTR 1,200 mg q.d. (A–D), day 7, 1 hour): 0.51 (–1.57, 2.58) msec
- Mean difference vs. placebo (90% CI), msec ddQTcF ([1]; FTR 1,200 mg q.d. (A–D), day 7, 2 hour): 3.84 (1.75, 5.93) msec
- Mean difference vs. placebo (90% CI), msec ddQTcF ([1]; FTR 1,200 mg q.d. (A–D), day 7, 3 hour): 2.49 (0.40, 4.57) msec
- Mean difference vs. placebo (90% CI), msec ddQTcF ([1]; FTR 1,200 mg q.d. (A–D), day 7, 4 hour): 3.66 (1.58, 5.75) msec
- Mean difference vs. placebo (90% CI), msec ddQTcF ([1]; FTR 1,200 mg q.d. (A–D), day 7, 5 hour): 4.18 (2.11, 6.26) msec
- Mean difference vs. placebo (90% CI), msec ddQTcF ([1]; FTR 1,200 mg q.d. (A–D), day 7, 6 hour): 4.27 (2.19, 6.34) msec
- Mean difference vs. placebo (90% CI), msec ddQTcF ([1]; FTR 1,200 mg q.d. (A–D), day 7, 10 hour): 3.94 (1.86, 6.01) msec
- Mean difference vs. placebo (90% CI), msec ddQTcF ([1]; FTR 1,200 mg q.d. (A–D), day 7, 11.5 hour): 1.61 (–0.48, 3.69) msec
- Mean difference vs. placebo (90% CI), msec ddQTcF ([1]; FTR 1,200 mg q.d. (A–D), day 7, 14 hour): –0.10 (–2.18, 1.972) msec
- Mean difference vs. placebo (90% CI), msec ddQTcF ([1]; FTR 1,200 mg q.d. (A–D), day 7, 15 hour): 0.30 (–1.78, 2.38) msec
- Mean difference vs. placebo (90% CI), msec ddQTcF ([1]; FTR 1,200 mg q.d. (A–D), day 7, 16 hour): 0.04 (–2.04, 2.12) msec
- Mean difference vs. placebo (90% CI), msec ddQTcF ([1]; FTR 1,200 mg q.d. (A–D), day 7, 22.25 hour): 0.29 (–1.79, 2.36) msec
- Mean change from baseline, msec ddQTcF ([1]; FTR 2,400 mg b.i.d. (B), day 7, 0.5 hour): –6.04 msec
- Mean change from baseline, msec ddQTcF ([1]; FTR 2,400 mg b.i.d. (B), day 7, 1 hour): –6.15 msec
- Mean change from baseline, msec ddQTcF ([1]; FTR 2,400 mg b.i.d. (B), day 7, 2 hour): –6.90 msec
- Mean change from baseline, msec ddQTcF ([1]; FTR 2,400 mg b.i.d. (B), day 7, 3 hour): –3.67 msec
- Mean change from baseline, msec ddQTcF ([1]; FTR 2,400 mg b.i.d. (B), day 7, 4 hour): 1.64 ms
- Mean change from baseline, msec ddQTcF ([1]; FTR 2,400 mg b.i.d. (B), day 7, 5 hour): 6.50 ms
- Mean change from baseline, msec ddQTcF ([1]; FTR 2,400 mg b.i.d. (B), day 7, 6 hour): 0.18 ms
- Mean change from baseline, msec ddQTcF ([1]; FTR 2,400 mg b.i.d. (B), day 7, 8 hour): –3.46 msec
- Mean change from baseline, msec ddQTcF ([1]; FTR 2,400 mg b.i.d. (B), day 7, 10 hour): 1.51 ms
- Mean change from baseline, msec ddQTcF ([1]; FTR 2,400 mg b.i.d. (B), day 7, 11.5 hour): –3.88 msec
- Mean change from baseline, msec ddQTcF ([1]; FTR 2,400 mg b.i.d. (B), day 7, 14 hour): –1.65 msec
- Mean change from baseline, msec ddQTcF ([1]; FTR 2,400 mg b.i.d. (B), day 7, 15 hour): 4.45 ms
- Mean change from baseline, msec ddQTcF ([1]; FTR 2,400 mg b.i.d. (B), day 7, 16 hour): 8.59 ms
- Mean change from baseline, msec ddQTcF ([1]; FTR 2,400 mg b.i.d. (B), day 7, 22.25 hour): 0.16 ms
- Mean difference vs. placebo (90% CI), msec ddQTcF ([1]; FTR 2,400 mg b.i.d. (B–D), day 7, 0.5 hour): 1.50 (–0.63, 3.62) msec
- Mean difference vs. placebo (90% CI), msec ddQTcF ([1]; FTR 2,400 mg b.i.d. (B–D), day 7, 1 hour): 1.61 (–0.51, 3.73) msec
- Mean difference vs. placebo (90% CI), msec ddQTcF ([1]; FTR 2,400 mg b.i.d. (B–D), day 7, 2 hour): 3.72 (1.60, 5.84) msec
- Mean difference vs. placebo (90% CI), msec ddQTcF ([1]; FTR 2,400 mg b.i.d. (B–D), day 7, 3 hour): 6.36 (4.23, 8.48) msec
- Mean difference vs. placebo (90% CI), msec ddQTcF ([1]; FTR 2,400 mg b.i.d. (B–D), day 7, 4 hour): 8.67 (6.55, 10.79) msec
- Mean difference vs. placebo (90% CI), msec ddQTcF ([1]; FTR 2,400 mg b.i.d. (B–D), day 7, 5 hour): 11.18 (9.05, 13.30) msec
- Mean difference vs. placebo (90% CI), msec ddQTcF ([1]; FTR 2,400 mg b.i.d. (B–D), day 7, 6 hour): 8.96 (6.84, 11.10) msec
- Mean difference vs. placebo (90% CI), msec ddQTcF ([1]; FTR 2,400 mg b.i.d. (B–D), day 7, 8 hour): 5.33 (3.21, 7.46) msec
- Mean difference vs. placebo (90% CI), msec ddQTcF ([1]; FTR 2,400 mg b.i.d. (B–D), day 7, 10 hour): 4.69 (2.57, 6.81) msec
- Mean difference vs. placebo (90% CI), msec ddQTcF ([1]; FTR 2,400 mg b.i.d. (B–D), day 7, 11.5 hour): 3.04 (0.92, 5.17) msec
- Mean difference vs. placebo (90% CI), msec ddQTcF ([1]; FTR 2,400 mg b.i.d. (B–D), day 7, 14 hour): 5.30 (3.18, 7.43) msec
- Mean difference vs. placebo (90% CI), msec ddQTcF ([1]; FTR 2,400 mg b.i.d. (B–D), day 7, 15 hour): 8.60 (6.47, 10.73) msec
- Mean difference vs. placebo (90% CI), msec ddQTcF ([1]; FTR 2,400 mg b.i.d. (B–D), day 7, 16 hour): 10.10 (7.98, 12.23) msec
- Mean difference vs. placebo (90% CI), msec ddQTcF ([1]; FTR 2,400 mg b.i.d. (B–D), day 7, 22.25 hour): 3.63 (1.51, 5.75) msec
- change from placebo in baseline‐adjusted Fridericia‐corrected QTc (ddQTcF) ([1]; Fostemsavir 1,200 mg b.i.d.): did not result in a clinically meaningful change
- effect on heart rate, QRS or PR intervals, or waveform morphology ([1]; fostemsavir 1,200 mg q.d. and 2,400 mg b.i.d.): did not have a clinically meaningful effect
- upper bound of the 90% CI around ddQTcF ([1]; fostemsavir 1,200 mg q.d., all time points): below 10 msec
- ddQTcF upper bound of two‐sided 90% CI at maximum [1, 9]: 6.3 ms
- maximum time‐matched ddQTcF [1, 9]: 4.3 ms
- subjects with maximum QTcF between 450 and 480 msec ([1]; fostemsavir 2,400 mg b.i.d.): Three
- subjects with maximum change in QTcF between 30 and 60 msec ([1]; fostemsavir 2,400 mg b.i.d.): Four
- ddQTcF upper bound of two‐sided 90% CI at maximum [1, 10]: 13.3 ms
- maximum time‐matched ddQTcF [1, 10]: 11.2 ms
- ddQTcF upper bound of two‐sided 90% CI at maximum ([1]; fostemsavir 2,400 mg b.i.d., at 5 hours post‐AM dose, listed as FTR): 13.3 (at 5 hour) msec
- ddQTcF upper 90% CI boundary, model‐predicted ([2]; FTR 600 mg b.i.d. + cobicistat 150 mg q.d.): ≤ 5.0 ms
- ddQTcF upper 90% CI boundary, model‐predicted ([2]; FTR 600 mg b.i.d. + cobicistat 150 mg q.d., listed as FTR): 5.0 ^a msec
- ddQTcF upper 90% CI boundary, model‐predicted ([2]; FTR 600 mg b.i.d.): ≤ 3.2 ms
- ddQTcF upper 90% CI boundary, model‐predicted ([2]; FTR 600 mg b.i.d., listed as FTR): 3.2 ^a msec
- AE rate ([3]; fostemsavir 1,200 mg q.d.): 53%
- headache ([3]; fostemsavir 1,200 mg q.d.): 16%
- AE rate ([3]; fostemsavir 2,400 mg b.i.d.): 56%
- headache ([3]; fostemsavir 2,400 mg b.i.d.): 35%
- subjects discontinued for AEs ([3]; fostemsavir 2,400 mg b.i.d. (vomiting, elevated aminotransferases, rash, headache/anxiety/dyspnea/pharyngeal edema)): five
- safety data [4]: all AEs (primarily dizziness and headache) were mild and there were no relevant cardiac signals
- cardiovascular abnormalities [5]: no clinically relevant cardiovascular abnormalities were observed
- activity with regard to HIV‐1 tropism [6]: active regardless of HIV‐1 tropism
- in vitro cross‐resistance to other antiretroviral drug classes [6]: no in vitro cross‐resistance
- subjects discontinued due to QT prolongation (> 450 msec) [7]: Less than 2%
- subjects discontinued due to QT prolongation (> 450 msec), number/total [7]: 7/371
- Mean Cmax [8]: 2,096 ^b ng/mL
